Consider 12 compounds from publication PMC11482939 (bioRxiv, 2025).

Entries after “also recorded” stand apart in the source; their conditions may differ. Like-named read-outs stand apart in the source and are kept apart here.

Assay [1] deals with MP41 and MP38 cells. Nature of the assay: HDAC3 / HDAC8 inhibitor concentration-response testing. Format: cell-based, human. As to conditions: alone or in combination. A digest of the protocol:
(§1)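 Cells treated 72 h with a 10-point 1:3 dilution series from nominal 10 μM top (one compound started at 300 nM), n = 4. Viability read by CellTiter-Glo ATP luminescence and normalized to 0.1% DMSO controls. IC50 and % viability derived by four-parameter log(inhibitor) vs. response fit with variable slope.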

In assay [2] the test system is UM cell lines (MP41, MP38, MP46). In words: Concentration-response cell viability, UM cell lines overall. Format: cell-based, human. As to conditions: 72 h.
In assay [3] the test system is WS1 fibroblast cell line. In words: Viability assay on non-cancerous fibroblasts. The format is cell-based. The conditions noted are these: for IC50: Fibroblast, read-out: fibroblast IC50; for fold higher IC50 / lower toxicity for non-cancerous cells than for UM cells: WS1 fibroblast IC50 vs UM IC50. The procedure, abridged:
as §1

Assay [4] concerns MP41 metastatic UM xenograft. In words: Metastatic UM xenograft mouse model. Format: in vivo, NSG mice. As to conditions: for survival in comparison with the vehicle group: log-rank test, p > 0.10. A digest of the protocol:
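Female NSG mice, 16 weeks old, given 1 × 10^5 FACS-sorted RFP-luciferase-transduced MP41 cells via tail vein; n = 10 per group, randomized. From day 7, test compound dosed at 2 mg/kg IP weekly. Weekly IVIS imaging 10 min after 150 mg/kg IP d-luciferin. Endpoint was >20% weight loss or health decline; organs imaged ex vivo; survival compared by log-rank.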

The subject of assay [5] is MP41 cells extracted from mouse liver metastases. In words: Ex vivo resistance testing of UM cells from mouse liver metastases. The format is cell-based, human. As to conditions: relative to cells from vehicle group. The procedure, abridged: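 Liver tissue from treated and vehicle mice minced and digested overnight at 4°C in D-MEM with 400 U/mL type IV collagenase and 0.5 μg/mL amphotericin B. Cells grown in UM medium, confirmed as MP41 by RFP fluorescence, then given 10-point 1:3 dilution series for 72 h. Viability read by CellTiter-Glo ATP luminescence relative to 0.1% DMSO.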

Assay [6] concerns UM cell lines, including UMM66 cells. In words: Romidepsin from two sources in UM cell lines including UMM66. Format: cell-based. The conditions noted are these: Homo sapiens, read-out: IC50 in all UM cell lines including UMM66.
Assay [7] has as its system UM cells. Nature of the assay: Synergy testing of romidepsin and quisinostat with other hit compounds. As to conditions: plus EC20 of other candidate compound. Format: cell-based, human.
[8] abbreviates: Homo sapiens, read-out: UM IC50, UM cell lines, 72 h.
The mark [9] stands for this setting: read-out: UM IC50, UM cell lines.

`COc1ccc(Cn2ccc3ccc(C(=O)NO)cc32)cc1` [PCI-34051]: the “potency of HDAC3 / HDAC8 inhibitor” value in assay [1] is on record as “neither was potent”.
What is called IC50 is the concentration at which inhibition is half-maximal. In the case of `CC[C@@]1(O)C(=O)OCc2c1cc1n(c2=O)Cc2cc3ccccc3nc2-1` [(S)-(+)-Camptothecin], the IC50 in assay [2] (Homo sapiens, read-out: UM IC50) is approximately 334 nM.
Turning to `Cc1[nH]c2ccccc2c1CCNCc1ccc(/C=C/C(=O)NO)cc1` [Panobinostat], the half-maximal inhibitory concentration (IC50) in assay [2] (setting [8]) is approximately 26 nM; in assay [3], approximately 124 nM. The “fold higher IC50 / lower toxicity for non-cancerous cells than for UM cells” value in assay [3] was 4- to 5 fold.
Take `CCS(=O)(=O)Nc1ccc(Oc2ccc(F)cc2F)c(-c2cn(C)c(=O)c3[nH]ccc23)c1` [Mivebresib]: the figures for the 50% inhibitory concentration (IC50) in assay [2] (setting [8]) and in assay [3] were approximately 125 nM and more than 10000 nM, respectively. In addition, the “metastases detected in organs (ex vivo IVIS)” value in assay [4] (femur, spinal cord) was “prevented the development of detectable spinal cord and femur metastases”. For the same compound, in assay [5], the “acquired drug resistance after long-term in vivo treatment” value (shortened to “acquired drug resistance after long-term”) is “No significant resistance was detected”.
`Nc1cc(F)ccc1NC(=O)/C=C/c1cnn(C/C=C/c2ccccc2)c1` [RGFP966]: the “potency of HDAC3 / HDAC8 inhibitor” value in assay [1] is “neither was potent”.
On to `C/C=C1\NC(=O)[C@H]2CSSCC/C=C/[C@H](CC(=O)N[C@H](C(C)C)C(=O)N2)OC(=O)[C@H](C(C)C)NC1=O` [Romidepsin], for which the half-maximal inhibitory concentration (IC50) in assay [2] (setting [8]) is approximately 3.5 nM; in assay [6], 2.4 to 5.7 nM. Moreover, the “synergy with the other 16 compounds” value in assay [7] was “did not find significant synergy”. The “survival in comparison with the vehicle group” value in assay [4] is reported as “did not significantly improve survival rates; also recorded: did not improve the survival rate”. Also, in assay [5], the “acquired drug resistance after long-term” value is reported as “No significant resistance was detected”.
Take `COc1ccc(-c2nc(N3CCOCC3)c3sc(CN(C)c4ncc(C(=O)NO)cn4)cc3n2)cn1` [Fimepinostat]: the values for the concentration for half-maximal inhibition (IC50) in assay [2] (setting [8]) and in assay [3] were approximately 11 nM and approximately 55 nM, respectively. Also, the “fold higher IC50 / lower toxicity for non-cancerous cells than for UM cells” value in assay [3] is listed as 4- to 5 fold.
Consider `Cn1cc(CNCC2CCN(c3ncc(C(=O)NO)cn3)CC2)c2ccccc21` [Quisinostat], for which, in assay [2] (setting [8]), the 50% inhibitory concentration (IC50) is approximately 14 nM. In assay [3], the IC50 was approximately 118 nM and the “fold higher IC50 / lower toxicity for non-cancerous cells than for UM cells” value is “approximately 9 fold”. Also, in assay [7], the “synergy with the other 16 compounds” value is recorded as “did not find significant synergy”. Also, the “survival in comparison with the vehicle group” value in assay [4] is recorded as “did not significantly improve survival rates”. Further, in assay [5], the “acquired drug resistance after long-term” value was “No significant resistance was detected”.
On to `CC(C)C[C@H](NC(=O)[C@H](Cc1ccccc1)NC(=O)c1cnccn1)B(O)O` [Velcade], for which the half-inhibitory concentration (IC50) in assay [2] (setting [8]) is approximately 7.6 nM; in assay [2] (setting [9]), approximately 8 nM; in assay [3], approximately 57 nM.
With `COc1cc([C@@H]2c3cc4c(cc3[C@H](O)[C@H]3COC(=O)[C@H]23)OCO4)cc(OC)c1OC` [Podofilox], the half-inhibitory concentration (IC50) in assay [2] (setting [8]) was approximately 9.36 nM.
As for Cucurbitacin B, the IC50 in assay [2] (setting [9]) is approximately 37.9 nM.
Consider `Nc1ccn([C@@H]2O[C@H](CO)[C@@H](O)C2(F)F)c(=O)n1` [Gemcitabine], for which the IC50 in assay [2] (setting [8]) is approximately 493 nM.
